The source of these data is ChEMBL document CHEMBL2331338, “Steroidal constituents from the leaves of Hosta longipes and their inhibitory effects on nitric oxide production” (Bioorg Med Chem Lett, 2013).

Molecules are shown by their SMILES. Bounds are passed on as bounds.

For orientation: IC50 means the concentration that gives 50% inhibition.

Series [1] is described as follows: Cytotoxicity against mouse BV2 cells assessed as cell viability at 20 uM by MTT assay. It is filed as cell-based, BV-2. The settings on record: read-out: Activity. The procedure, abridged:
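BV-2 cells exposed to 20 μM of each compound; viability expressed as percentage of the LPS-only treatment group; three independent experiments, mean SD.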
Background: Tetrazolium assays rely on reduction of a dye to a coloured formazan, in cell work by metabolically active cells.

The subject of the next series is BV-2. Description: Antineuroinflammatory activity in mouse BV2 cells assessed as inhibition of nitric oxide production treated 30 mins before LPS challenge measured after 24 hrs by Griess reagent method. It is filed as functional, cell-based. Put shortly:
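Murine microglial BV-2 cells activated with LPS; NO production measured; IC50 taken as the concentration (μM) causing 50% inhibition of NO production in LPS-activated cells.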
(The Griess reaction detects nitrite, a stable product of nitric oxide.)

Series [2] in a line: Cytotoxicity against mouse BV2 cells assessed as cell viability by MTT assay. It is filed as cell-based, BV-2. The conditions noted are these: read-out: LD50 (the source's name). Put shortly: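 Mouse microglial BV-2 cells activated with LPS and treated with each compound at 20 μM. Viability is expressed as a percentage of the LPS-only group. Values are averages of three independent experiments, given as mean SD.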

Regarding `C[C@@H](CO)CC[C@H](O)[C@@H](C)[C@H]1[C@@H](O)C[C@H]2[C@@H]3CCC4=CC(=O)CC[C@]4(C)[C@H]3C[C@@H](O)[C@]12C`, the viability at 20 µM in series [1] amounted to 93.4%. The IC50 in the series on BV-2 is greater than 200 µM.
On to `C[C@H](CC[C@H](O)[C@@H](C)[C@H]1[C@@H](O)C[C@H]2[C@@H]3CCC4=CC(=O)CC[C@]4(C)[C@H]3C[C@@H](O)[C@]12C)CO[C@@H]1O[C@H](CO)[C@@H](O)[C@H](O)[C@H]1O`, for which, in series [1], the viability at 20 µM turned out to be 94.8%. Further, in the series with BV-2, the IC50 was 46.3 µM.
In the case of `C[C@@H]1CC[C@@]2(OC1)O[C@H]1C[C@H]3[C@@H]4CC[C@H]5C[C@@H](O[C@@H]6O[C@H](CO)[C@H](O[C@@H]7O[C@H](CO)[C@@H](O)[C@H](O)[C@H]7O)[C@H](O)[C@H]6O[C@@H]6O[C@@H](C)[C@H](O)[C@@H](O)[C@H]6O)[C@H](O)C[C@]5(C)[C@H]4CC[C@]3(C)[C@H]1[C@@H]2C`, the CC50 in series [2] was 3.12 µM. In addition, the viability at 20 µM in series [1] was 38.9%. In the series on BV-2, the IC50 worked out at 2.7 µM.
Take `C[C@@H]1CC[C@@]2(OC1)O[C@H]1C[C@H]3[C@@H]4CC[C@H]5C[C@@H](O[C@@H]6O[C@H](CO)[C@H](O[C@@H]7O[C@H](CO)[C@@H](O)[C@H](O[C@@H]8OC[C@@H](O[C@@H]9O[C@@H](C)[C@H](O)[C@@H](O)[C@H]9O)[C@H](O)[C@H]8O)[C@H]7O[C@@H]7O[C@H](CO)[C@@H](O)[C@H](O)[C@H]7O)[C@H](O)[C@H]6O)[C@H](O)C[C@]5(C)[C@H]4CC[C@]3(C)[C@H]1[C@@H]2C`: the viability at 20 µM in series [1] is 86.4%. Besides, in the series on BV-2, the IC50 stood at 13.2 µM.
For `C[C@@H]1CC[C@@]2(OC1)O[C@H]1C[C@H]3[C@@H]4CC[C@H]5C[C@@H](O[C@@H]6O[C@H](CO)[C@H](O[C@@H]7O[C@H](CO)[C@@H](O)[C@H](O[C@@H]8OC[C@@H](O)[C@H](O)[C@H]8O)[C@H]7O[C@@H]7O[C@H](CO)[C@@H](O)[C@H](O)[C@H]7O)[C@H](O)[C@H]6O)[C@H](O)C[C@]5(C)[C@H]4CC[C@]3(C)[C@H]1[C@@H]2C` the same measures were 89.6% and 17.7 µM.
In the case of `CNC(=N)NCCC[C@H](N)C(=O)O` [TILARGININE], the viability at 20 µM in series [1] stood at 102%. Also, the IC50 with BV-2 came to 14.3 µM.
